Measurements gathered from unrelated publications.
Protocols differ between the studies behind these lines.
rep main protease: Replicase polyprotein 1ab, main protease (rep, Severe acute respiratory syndrome coronavirus 2, UniProt P0DTD1)
rep methyltransferase: Replicase polyprotein 1ab, methyltransferase (rep, Severe acute respiratory syndrome coronavirus 2, UniProt P0DTD1)
FABP1: Fatty acid-binding protein, liver (FABP1, Homo sapiens, UniProt P07148)

CCOC(=O)c1ccc(OC(=O)CCCCCN=C(N)N)cc1  IC50 (Kallikrein-12 (Homo sapiens, UniProt Q9UKR0); enzyme activity; inhibitor): 0.0357 µM
O=C(O)c1cc(O)c(O)c(O)c1  Kd (rep main protease; binding; MST): 3.95 µM
CC(=O)[C@@]1(O)CC[C@H]2[C@@H]3C[C@H](C)C4=CC(=O)C=C[C@]4(C)[C@@]3(F)[C@@H](O)C[C@@]21C  IC50 (rep main protease; enzyme activity; inhibitor): 60.6 µM
CN1C(=O)/C(=N\Nc2ncc(-c3cc4ccccc4oc3=O)s2)c2cc(Cl)ccc21  IC50 (Alpha-glucosidase MAL12 (MAL12, Saccharomyces cerevisiae S288c, UniProt P53341); enzyme activity; inhibitor; absorbance): 112 µM
COc1cc2c(cc1OC)CN(CCc1ccc(NC(=O)c3cccc4c(=O)c5cccc(OC)c5[nH]c34)cc1)CC2  Ki (Histamine H2 receptor (HRH2, Homo sapiens, UniProt P25021); cell-free assay): 1100 nM
CC1CC(c2ccc(S(N)(=O)=O)cc2)=NN1c1ccc(C#N)c(Cl)c1 (centres unmarked)  IC50 (rep methyltransferase; enzyme activity; inhibitor): > 100 µM
CCNS(=O)(=O)C(F)(F)C(F)(F)C(F)(F)C(F)(F)C(F)(F)C(F)(F)C(F)(F)C(F)(F)F  Kd (FABP1; ligand displacement; fluorescence): 16.6 µM
CC1(C)O[C@@H]2C[C@H]3[C@@H]4CCC5=CC(=O)C=C[C@]5(C)[C@H]4[C@@H](O)C[C@]3(C)[C@]2(C(=O)CO)O1  IC50 (rep main protease; enzyme activity; inhibitor): 71.4 µM
O=c1c(O)c(-c2ccc(O)cc2)oc2c(O)c(O)cc(O)c12  IC50 (rep main protease; enzyme activity; inhibitor; with preincubation): < 10 µM
COc1ncc(-c2ccc3nccc(-c4ccnnc4)c3c2)cc1NS(=O)(=O)c1ccc(F)cc1F  IC50 (rep methyltransferase; enzyme activity; inhibitor): ~100 µM
NS(=O)(=O)C(F)(F)C(F)(F)C(F)(F)C(F)(F)C(F)(F)C(F)(F)C(F)(F)C(F)(F)F  Kd (FABP1; ligand displacement; fluorescence): 5.87 µM
